Screening results as filed in PubChem.
In the library only some 2.1% were active in any assay of this set; here they are far more common.
Runt-SMMHC FRET: blocks binding of human RUNX1 Runt domain to CBFb-SMMHC | Q01196+Q13951 | Cerulean-Runt/Venus-CBFb-SMMHC FRET ratio 530/480, 1 h | inhibition, % at 20 µM | actives 0.74% (n = 220,000);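 active = mean inhibition across duplicate retests at 20 µM reaching about 50%, limit read from the data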;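 also: 0% = DMSO wells and 100% = wells with excess untagged CBFb-SMMHC; inhibitors lower the FRET ratio by blocking Runt binding to CBFb-SMMHC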
pCIP destab: compounds decreasing mouse p/CIP protein stability; Q05BA5; AID 1984; actives 0.01% (n = 290,000); decrease of EGFP signal, % at 10 µM; F442A p/CIP-EGFP cells, EGFP fluorescence, 16 h;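 active = EGFP signal decrease of at least 30% at 10 µM or well 3 SD below plate mean, unless failing retest; inactive = the rest, including hits failing retest or dose response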
DSG3 Ab inh: human desmoglein-3 autoantibody binding inhibition; P32926; DSG3-coupled beads, scFv-anti-DSG3-GFP binding, flow cytometry; active compounds read low; binding (percent of control), % at 10 µM; actives 0.48% (n = 310,000); AID 588358;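 active = binding more than 3 SD below its plate's average and above zero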;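 also: hits lower antibody fragment binding to DSG3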
Target sequence (P32926 whole entry, looked up, the tested form may be a part): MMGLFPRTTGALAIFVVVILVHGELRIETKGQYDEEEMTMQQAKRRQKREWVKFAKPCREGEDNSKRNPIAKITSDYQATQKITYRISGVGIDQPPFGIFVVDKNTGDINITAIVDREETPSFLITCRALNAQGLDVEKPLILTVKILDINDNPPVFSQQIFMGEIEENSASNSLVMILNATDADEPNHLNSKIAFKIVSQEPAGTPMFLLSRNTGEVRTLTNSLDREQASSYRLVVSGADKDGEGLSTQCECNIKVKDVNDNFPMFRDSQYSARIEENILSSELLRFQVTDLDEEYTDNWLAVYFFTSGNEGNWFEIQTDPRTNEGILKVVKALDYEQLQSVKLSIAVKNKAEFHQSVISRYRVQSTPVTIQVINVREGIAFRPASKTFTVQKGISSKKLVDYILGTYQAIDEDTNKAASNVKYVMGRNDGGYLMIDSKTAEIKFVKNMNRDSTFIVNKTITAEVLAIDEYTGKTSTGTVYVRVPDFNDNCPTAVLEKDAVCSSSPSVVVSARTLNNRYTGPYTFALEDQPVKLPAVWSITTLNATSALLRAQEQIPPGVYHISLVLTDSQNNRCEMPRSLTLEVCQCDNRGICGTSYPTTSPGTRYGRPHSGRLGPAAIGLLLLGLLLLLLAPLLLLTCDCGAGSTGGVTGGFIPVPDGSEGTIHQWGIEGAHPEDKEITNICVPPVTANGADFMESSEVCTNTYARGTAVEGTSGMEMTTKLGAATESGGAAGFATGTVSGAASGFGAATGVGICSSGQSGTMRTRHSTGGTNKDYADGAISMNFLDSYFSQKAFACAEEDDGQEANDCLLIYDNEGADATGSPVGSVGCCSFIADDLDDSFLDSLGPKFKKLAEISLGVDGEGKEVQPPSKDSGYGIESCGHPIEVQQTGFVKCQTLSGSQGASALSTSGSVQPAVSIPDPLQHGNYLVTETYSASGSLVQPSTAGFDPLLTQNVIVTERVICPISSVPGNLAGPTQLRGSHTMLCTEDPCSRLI
Hck-Nef inh: inhibitors of human Hck kinase activated by Nef; P08631; inhibition, % at 20 µM; Recombinant Hck-YEEI plus Nef, Z-Lyte FRET kinase assay; actives 0.68% (n = 220,000);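 active = Hck-Nef kinase inhibition above about 50%, limit read from the data; inactive = inhibition below that limit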;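 also: 0% = DMSO with Hck plus Nef and 100% = Hck alone without Nef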
Runt-CBFb FRET: blocks binding of human RUNX1 Runt domain to CBFb; actives 0.46% (n = 220,000); inhibition, % at 20 µM; Cerulean-Runt/Venus-CBFb FRET ratio 530/480, 1 h;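 active = inhibition over about 50% at 20 µM in the single-dose screen, limit read from the data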;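 also: 0% = DMSO wells and 100% = excess unlabeled CBFb competitor control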
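test system = Cerulean-Runt domain fusion protein, energy donor | probe or stimulus = Venus-CBFb binding partner, 100 nM | incubation = two 1 h room-temperature incubations shielded from light | detection = fluorescence energy transfer, 422 nm excitation, 530/480 nm emission | measure = loss of energy transfer signal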
RanGTP-Imp inh: inhibitors of RanGTP-importin-beta interaction, primary screen, biochemical, FRET, CFP-Ran, YFP-importin-beta, homogeneous; actives 1.1% (n = 300,000); inhibition, % (no concentration beside the values); cell-free CFP-Ran/YFP-importin-beta FRET ratio;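 active = more than half of the replicate wells show a fall in the fluorescence ratio signal beyond about 16%, limit read from the data, passing the limit was not always enough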;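 also: 0% = DMSO wells and 100% = Ran loaded with GDP instead of GTP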
YIC FRET counter: counter-screen for RanGTP-importin-beta inhibitors: YIC FRET probe; shares compounds with RanGTP-Imp inh; Purified YIC probe, intramolecular FRET ratio YFP/CFP; IC50, µM; actives 40% (n = 1,000); AID 435026;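 active = fitted half-maximal inhibitory concentration no more than tenfold above the top dose tested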
* marks the source's active call; other numbers are inactive results; ? = inconclusive; . = not tested or not shown.

SMILES	Runt-SMMHC FRET	pCIP destab	DSG3 Ab inh	Hck-Nef inh	Runt-CBFb FRET	RanGTP-Imp inh	YIC FRET counter
COC(=O)c1ccccc1NCc1cc(=O)oc2cc(O)c(O)cc12	.	5	90	.	.	20*	4.5*
CCOC(=O)c1c(NC(=O)C2CCCCC2)sc2c1CCN(CC)C2	.	0	112	.	.	20*	>50
Cc1cc(C)c2c(n1)nn1c(NCCCN(C)C)cc(C)nc21	64*	-1	101	33	22	30*	27*
CCc1c(C)c(C#N)c2nc3ccccc3n2c1NCCOC	.	-4	101	.	.	?	.
CCN1CCN(CC(O)COc2ccc3c(c2)CCC3)CC1 (configuration not stated)	0	-8	100	-2	-7	-3	.
O=C(c1ccco1)N1CCN(c2cc(=O)n(-c3ccc(Cl)cc3)c(=O)[nH]2)CC1	2	-9	105	0	0	48*	>50
COc1cc(/C=N/NC(=O)c2cc(C)oc2C)ccc1O	0	1	104	29	0	24*	>50
CCOC(=O)c1cc2c(=O)n3ccccc3nc2n(Cc2ccccc2Cl)c1=N	39	7	.	.	39	.	.
CCN(C(=O)c1ccc(Cl)cc1[N+](=O)[O-])c1ccccc1C	2	8	107	24	0	19*	>50
COc1cc(OC)cc(C(=O)NN(CCC#N)C2=NS(=O)(=O)c3ccccc32)c1	.	-4	94	.	.	1	.
CCCCc1cc(=O)oc2c(CN3CCCC3)c(O)c(Cl)cc12	135*	0	101	153*	96*	26*	28*
CCCN(C(=O)CSCc1ccccc1C)c1c(N)n(Cc2ccccc2)c(=O)[nH]c1=O	.	.	101	.	.	5	.
CCOC(=O)N/N=C/c1ccc(N(CC)CC)cc1O	1	-1	99	7	2	3	.
Cc1ccc(-c2oc3ccccc3c(=O)c2O)cc1	1	-8	104	-6	16	22*	17*
Cc1cc(C)cc(NC(=O)Cc2ccc(S(=O)(=O)N3CCCC3)s2)c1	.	.	103	.	.	.	.
COc1ccc(CNCc2c(O)c(Cl)cc3c(C)c(C)c(=O)oc23)c(OC)c1	.	-5	104	.	.	18*	7*
O=c1c2ccccc2nc2ccc(NCc3ccco3)nn12	7	-14	96	3	2	-4	.
Cn1c(/C=C/c2ccccc2)nc2ccccc2c1=O	.	3	90	.	.	0	.
CCOC(=O)c1sc(NC(=O)CSc2nc(C)cc(C)n2)c(C#N)c1C	1	-20	103	1	-4	21*	>50
CC(C)NC(=O)C(=O)NCCCN1CCOCC1	0	-4	94	0	0	-2	.
CCCN(CC(=O)Nc1ccccc1C)C(=O)c1ccc(NC2CC2)c([N+](=O)[O-])c1	.	.	105	.	.	-7	.
O=Nc1ccc(NOC(=O)c2ccccc2)cc1	6	-12	100	8	3	0	.
CCn1ncc(N(C)N)c(Cl)c1=O	125	-14	103	-1	-2	1	.
CCCCN(C)CCNC(=O)C1CCN(S(=O)(=O)c2cccc3nsnc23)CC1	.	-11	102	.	.	2	.
CCOC(=O)N1CCc2c(sc3c2C(=O)NC(c2ccccc2)N3)C1 (configuration not stated)	13	-12	114	5	11	7	.
SMILES	Runt-SMMHC FRET	pCIP destab	DSG3 Ab inh	Hck-Nef inh	Runt-CBFb FRET	RanGTP-Imp inh	YIC FRET counter
Cc1ccc(C(=O)OCC(=O)NCc2ccc3c(c2)OCO3)o1	.	.	96	.	.	.	.
COc1cc(/C=C(\C#N)C(=O)Nc2cccc3ncccc23)cc(OC)c1OC	54	-13	97	3	42	36*	>50
CCc1ccc(C(=O)Nc2ccc(OC)c(S(=O)(=O)N3CCOCC3)c2)cc1	-2	-8	107	3	-7	?	.
O=C(CN1C(=O)CCS(=O)(=O)c2ccccc21)Nc1ccc(Cl)cc1	.	1	107	.	.	7	.
CC(C)S(=O)(=O)c1nsc2nc(=O)c(/C=C3\C=Nc4ccccc43)c(N)n12	80*	-31	100	2	35	31*	9.7*
C[C@]12CC[C@@H]3c4cc(O)c(O)cc4CC[C@H]3[C@@H]1CC[C@@H]2O	57	0	94	.	26	-4	.
N#CC1=C(SCc2ccccc2)NC(=O)CC1c1ccc(O)cc1 (configuration not stated)	10	-6	102	1	0	-3	.
COC(=O)Nc1ccc(NC(C)=O)cc1	0	-8	119	1	-1	17*	>50
CCOC(=O)c1ccc(CNC(=O)CSc2nnc(-c3ccncc3)o2)cc1	-5	1	104	-2	2	26*	>50
COc1ccc(-n2c(N)c(C(=O)NCc3ccco3)c3nc4ccccc4nc32)cc1OC	15	-9	101	13	0	17*	33*
CCCN1C2=C(C(=O)CC(C)(C)C2)C(c2ccc(F)cc2)C2=C1c1ccccc1C2=O (configuration not stated)	-3	-4	102	-1	-2	3	.
CCCC(C)NC(=O)c1cc(C(=O)OC)cc([N+](=O)[O-])c1 (configuration not stated)	2	0	98	-2	-2	0	.
O/N=C/c1cn(-c2ccccc2)nn1	1	-4	108	24	0	-2	.
CN(C)c1ccc(C2CC(=O)C=C(Nc3ccccc3N)C2)cc1 (configuration not stated)	-3	11	104	18	14	1	.
CCC1CCCCN1S(=O)(=O)c1ccc(NC(=O)C2CC(=O)N(C(C)(C)C)C2)cc1 (configuration not stated)	.	.	101	.	.	.	.
Cc1ccc2nc(N3CCN(Cc4nnnn4Cc4ccccc4)CC3)c(C#N)cc2c1	62*	12	98	4	26	17*	22*
Cc1ccc2c(c1)C1C=CCC1C(C(=O)O)N2 (configuration not stated)	10	-8	.	8	2	2	.
COc1cccc(NC(=O)CSc2ncc(S(=O)(=O)c3ccccc3)c(=O)[nH]2)c1	0	-1	86	13	-1	30*	>50
Cc1c(S(=O)(=O)N2CCCC(C(=O)O)C2)cnn1C (configuration not stated)	-1	13	102	18	0	22*	>50
